Laboratory results reported in ChEMBL document CHEMBL1124114, “Peripherally acting enkephalin analogues. 1. Polar pentapeptides” (J Med Chem, 1988).
Numbered stars: 1 amine (or outer) side, 2 acyl side, 3 side chain; on linkers, the order of the positions; unused ones are H or OH. Square brackets hold non-standard residues; d marks the D form. Peptide text beside a SMILES is read from it. * marks the point of attachment. Phe(4-NO2) = N[C@@H](Cc1ccc([N+](=O)[O-])cc1)C(=O)O; Tyr(Nα-amidino) = N=C(N)N[C@@H](Cc1ccc(O)cc1)C(=O)*; X1 = O=C([C@@H](CSS(=O)(=O)O)N[*:1])[*:2]; X3 = O=C([C@@H](CCS(=O)(=O)O)N[*:1])[*:2]; X2 = C[S+](C)CC[C@@H](N[*:1])C(=O)[*:2]

How the values were obtained:
Assay type in all cases: functional
Mus musculus [1] = assay: In vivo inhibition of phenyl-1,4-benzoquinone(PBQ) -induced writhing in mice (sc)
How it was run: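 Female CD1 Charles River mice, groups of five to six; PBQ 2.5 mg kg⁻¹ ip (10 mL kg⁻¹). Drug or vehicle sc 30 min before PBQ; writhes (abdominal contractions/hind-limb extensions) counted 2.5 min starting 10 min post-PBQ. ED50 = dose halving writhes vs vehicle, from linear regression.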

Mus musculus [2] = species on record: Mus musculus; assay: Effective dose was measured in hot plate test.
How it was run: (§1)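 Male CFLP mice (Hacking and Churchill), groups of five to six, placed on copper plate at 55 °C; endpoint paw licking/shaking or jumping, 30-s cut-off. Drugs sc, 10 mL kg⁻¹. ED50 = dose doubling response latency vs vehicle, by parallel-line probit analysis.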

Cavia porcellus = species on record: Cavia porcellus; assay: In vitro opioid activity of compound in the GPI (guinea pig ileum) by determination of inhibition of electrically induced contractions
How it was run: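 Terminal ileum segments from 300-350 g guinea pigs in 20-mL bath, 1-g tension, Krebs' bicarbonate gassed 95% O2/5% CO2. Coaxial stimulation 0.1 Hz, 0.5 ms, supramaximal voltage; isotonic recording of contractions. Dose-response curves with 15-min washout between doses; opioid nature checked by reversal with naloxone (1 μg mL⁻¹).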

Mus musculus [3] = assay: In vivo inhibition of Acetic acid-induced writhing in mice (sc)
How it was run: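 Male TFW Tuck mice, five to six per group; acetic acid (0.6%) ip, 25 mL kg⁻¹; writhes counted for 5 min from 15 min after irritant. Compounds sc, 10 mL kg⁻¹. ED50 = dose giving 50% fewer writhes than vehicle, by linear regression.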

[4] = Dose ratio in the presence / absence of N-methyl-nalorphine (11.5 mg/kg) in acetic acid (AA) writhing
How it was run: (§2)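 Male TFW Tuck mice, groups of five to six; acetic acid (0.6%) ip at 25 mL kg⁻¹; writhes counted 5 min starting 15 min post-irritant. N-methylnalorphine 11.5 mg kg⁻¹ ip 20 min before sc agonist (both 10 mL kg⁻¹). ED50 by linear regression (50% writhe reduction vs vehicle); dose ratio = shift of parallel regression lines with/without antagonist.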

Mus musculus [5] = assay: Effective dose was measured in hot plate test; no effect 25 mg/kg; how it was run: as §1
[6] = Dose ratio in the presence/absence of N-methyl-nalorphine (11.5 mg/kg) in acetic acid (AA) writhing; how it was run: as §2

SMILES	ED50 (Mus musculus [1]) [mg/kg]	ED50 (Mus musculus [2]) [mg/kg]	IC50 for inhibition of electrically induced contractions (Cavia porcellus) [nM]	ED50 (Mus musculus [3]) [mg/kg]	Ratio [4]	ED50 at 25 mg/kg (Mus musculus [5]) [mg/kg]	Ratio [6]
N=C(N)N[C@@H](Cc1ccc(O)cc1)C(=O)N[C@H](CCC(=O)O)C(=O)NCC(=O)N[C@@H](Cc1ccc([N+](=O)[O-])cc1)C(=O)N1CCC[C@H]1C(N)=O	0.3	5.3	414	0.5	1.2	–	–
NC(=O)[C@@H]1CCCN1C(=O)[C@H](Cc1ccc([N+](=O)[O-])cc1)NC(=O)CNC(=O)[C@@H](CCC(=O)O)NC(=O)[C@@H](N)Cc1ccc(O)cc1	3	7.6	9	1.4	5.5	–	–
CN1CC[C@]23c4c5ccc(O)c4O[C@H]2[C@@H](O)C=C[C@H]3[C@H]1C5 [MORPHINE]	–	–	–	0.5	–	–	–
C[S+](C)CC[C@@H](NC(=O)[C@H](Cc1ccc(O)cc1)N=C(N)N)C(=O)NCC(=O)N[C@@H](Cc1ccc([N+](=O)[O-])cc1)C(=O)N1CCC[C@H]1C(N)=O.Cl.Cl	1.1	10.9	525	0.5	4.2	–	–
N=C(N)NCCC[C@@H](NC(=O)[C@H](Cc1ccc(O)cc1)NC(=N)N)C(=O)NCC(=O)N[C@@H](Cc1ccc([N+](=O)[O-])cc1)C(=O)N1CCC[C@H]1C(N)=O ({Tyr(Nα-amidino)}-[dR]G[Phe(4-NO2)]P-NH2)	1.3	–	420	0.8	4.6	25	–
C[S+](C)CC[C@@H](NC(=O)[C@@H](N)Cc1ccc(O)cc1)C(=O)NCC(=O)N[C@@H](Cc1ccc([N+](=O)[O-])cc1)C(=O)N1CCC[C@H]1C(N)=O.Cl.Cl (H-Y[X2]G[Phe(4-NO2)]P-NH2)	3.1	–	61.2	8.1	–	–	3.3
NC(=O)[C@@H]1CCCN1C(=O)[C@H](Cc1ccc([N+](=O)[O-])cc1)NC(=O)CNC(=O)[C@@H](CCCN=C(N)N)NC(=O)[C@@H](N)Cc1ccc(O)cc1	4.9	35	132	5.7	5.5	–	–
Cl.NC(=O)[C@@H]1CCCN1C(=O)[C@H](Cc1ccc([N+](=O)[O-])cc1)NC(=O)CNC(=O)[C@@H](CCS(=O)(=O)O)NC(=O)[C@@H](N)Cc1ccc(O)cc1 (H-Y[X3]G[Phe(4-NO2)]P-NH2)	3.1	18.6	807	3.5	4.2	–	–
CSCC[C@H](NC(=O)[C@@H](N)Cc1ccc(O)cc1)C(=O)NCC(=O)N[C@@H](Cc1ccc([N+](=O)[O-])cc1)C(=O)N1CCC[C@H]1C(N)=O (H-YMG[Phe(4-NO2)]P-NH2)	0.4	1.6	1.8	0.1	1.2	–	–
NC(=O)[C@@H]1CCCN1C(=O)[C@H](Cc1ccc([N+](=O)[O-])cc1)NC(=O)CNC(=O)[C@@H](CSS(=O)(=O)O)NC(=O)[C@@H](N)Cc1ccc(O)cc1 (H-Y[X1]G[Phe(4-NO2)]P-NH2)	0.4	9.7	7.5	0.5	3.9	–	–
Cl.NC(=O)[C@@H]1CCCN1C(=O)[C@H](Cc1ccc([N+](=O)[O-])cc1)NC(=O)CNC(=O)[C@@H](CS(=O)(=O)O)NC(=O)[C@@H](N)Cc1ccc(O)cc1	–	19	89.4	5.9	–	–	–
NC(=O)[C@@H]1CCCN1C(=O)[C@H](Cc1ccc([N+](=O)[O-])cc1)NC(=O)CNC(=O)[C@@H](CSCCS(=O)(=O)[O-])NC(=O)[C@@H](N)Cc1ccc(O)cc1.[Na+]	–	–	3.6	0.1	4	–	–
